According to ChEMBL document CHEMBL2069268, “Opioid activity of spinally selective analogues of N-naphthoyl-β-naltrexamine in HEK-293 cells and mice” (J Med Chem, 2012):
Activity calls are given as the source filed them.

Key:
[1] = molecular target: Delta-type opioid receptor (Homo sapiens) (UniProt P41143); test: Agonist activity at human delta opioid receptor expressed in HEK cells assessed as induction of intracellular calcium release by FLIPR assay; assay type: functional, cell-based; conditions: HEK293
How it was run: (§1)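 HEK-293 cells stably carrying chimeric Δ6-Gαqi4-myr (zeocin selection, DMEM+10% FBS, 37 °C, 10% CO2) transiently transfected with opioid receptor DNA (200 ng/20,000 cells); seeded 24 h later; day 3 loaded with Ca2+ dye 60 min at 37 °C. After 30 s equilibration, ligand added over a concentration range; fluorescence read; ΔRFU (max−min) per concentration fitted by nonlinear regression; peak effect recorded; ≥3 independent runs, 4 internal replicates.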

[2] = molecular target: Opioid receptors; mu & kappa (Homo sapiens) (UniProt P41145+P35372); test: Agonist activity at human mu-kappa opioid receptor expressed in HEK cells assessed as induction of intracellular calcium release by FLIPR assay; assay type: functional, cell-based; conditions: HEK293; how it was run: as §1
[3] = molecular target: Opioid receptors; mu & delta (Homo sapiens) (UniProt P41143+P35372); test: Agonist activity at human mu-delta opioid receptor expressed in HEK cells assessed as induction of intracellular calcium release by FLIPR assay; assay type: functional, cell-based; conditions: HEK293; how it was run: as §1
Mus musculus [4] = test: Antinociceptive effect in intrathecally dosed ICR-CD1 mouse assessed as peak time effect by tail flick test; assay type: functional
How it was run: (§2)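 Male ICR-CD1 mice (17–25 g), conscious, dosed intrathecally in 5 μl (10% DMSO stock diluted to ≤1% DMSO). Radiant-heat tail-flick; %MPE = (test−control)/(10−control)×100 with 10 s cutoff. Peak antinociception located by time course at 10, 20, 30, 60 min. ≥3 groups of 8–10 mice per curve, mice used once; ED50 with 95% CI by nonlinear regression.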

Mus musculus [5] = test: Antinociceptive effect in intracerebroventricular dosed ICR-CD1 mouse assessed as peak time effect by tail flick test; assay type: functional
How it was run: (§3)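 Male ICR-CD1 mice (17–25 g), conscious, given compound i.c.v. in 5 μl (stock in 10% DMSO, diluted to ≤1% DMSO). Radiant-heat tail-flick latency, 10 s cutoff; %MPE = (test−control)/(10−control)×100. Peak time from time course at 10, 20, 30, 60 min. ≥3 groups of 8–10 mice per dose-response curve, each mouse used once; ED50 with 95% CI by nonlinear regression.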

Mus musculus [6] = test: Toxicity in intrathecally dosed ICR-CD1 mouse assessed as dose tolerance after 24 hrs; assay type: organism-based; conditions: in vivo, icv_or_intrathecal
How it was run: (§4)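 Acute 24 h tolerance in male ICR-CD1 mice by i.c.v. or i.t. route: highest (ED80–90) dose of the day-1 dose-response curve repeated on the same mice 24 h later; tail-flick %MPE compared between days; no significant difference taken as not tolerant.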

Mus musculus [7] = test: Antinociceptive effect in intrathecally dosed ICR-CD1 mouse by tail flick test; assay type: functional; how it was run: as §2
Mus musculus [8] = test: Antinociceptive effect in intracerebroventricular dosed ICR-CD1 mouse by tail flick test; assay type: functional; how it was run: as §3
Mus musculus [9] = test: Toxicity in intracerebroventricular dosed ICR-CD1 mouse assessed as dose tolerance after 24 hrs; assay type: organism-based; conditions: in vivo, icv_or_intrathecal; how it was run: as §4
[10] = molecular target: Opioid receptors; delta & kappa (Homo sapiens) (UniProt P41145+P41143); test: Agonist activity at human delta-kappa opioid receptor expressed in HEK cells assessed as induction of intracellular calcium release by FLIPR assay; assay type: functional, cell-based; conditions: HEK293; how it was run: as §1
Mus musculus [11] = test: Antinociceptive effect in intrathecally dosed wild type ICR-CD1 mouse after 20 mins in presence of NTI; assay type: functional
How it was run: (§5)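 Wild-type male ICR-CD1 mice dosed intrathecally in 5 μl (≤1% DMSO) with antagonist timed to peak with agonist: NTI 5 nmol/mouse or nor-BNI 2.5 nmol/mouse, each 20 min peak time.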

Mus musculus [12] = test: Antinociceptive effect in intrathecally dosed wild type ICR-CD1 mouse after 20 mins in presence of nor-BNI; assay type: functional; how it was run: as §5
Mus musculus [13] = test: Antinociceptive effect in intrathecally dosed MOR-KO mouse; assay type: functional, organism-based
How it was run: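 MOR-KO mice, 13–15 weeks old, equal males and females, eight per group, given compound intrathecally in 5 μl (≤1% DMSO); antinociception scored by radiant-heat tail-flick as %MPE with 10 s cutoff.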

Chain of Opioid receptors; mu & kappa (Homo sapiens) (P35372 whole entry, looked up): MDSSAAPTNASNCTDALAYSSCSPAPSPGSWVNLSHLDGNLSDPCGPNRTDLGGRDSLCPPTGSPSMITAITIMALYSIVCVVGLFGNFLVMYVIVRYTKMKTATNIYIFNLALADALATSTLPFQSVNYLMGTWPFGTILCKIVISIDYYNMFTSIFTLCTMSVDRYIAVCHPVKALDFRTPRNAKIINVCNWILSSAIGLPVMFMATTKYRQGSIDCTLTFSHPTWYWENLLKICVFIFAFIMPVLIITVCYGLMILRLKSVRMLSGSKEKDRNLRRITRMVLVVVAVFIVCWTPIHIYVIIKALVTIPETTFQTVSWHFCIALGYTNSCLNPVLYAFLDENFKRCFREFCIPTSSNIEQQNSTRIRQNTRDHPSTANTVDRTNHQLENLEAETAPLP
Chain of Opioid receptors; mu & kappa (Homo sapiens) (P41145 whole entry, looked up): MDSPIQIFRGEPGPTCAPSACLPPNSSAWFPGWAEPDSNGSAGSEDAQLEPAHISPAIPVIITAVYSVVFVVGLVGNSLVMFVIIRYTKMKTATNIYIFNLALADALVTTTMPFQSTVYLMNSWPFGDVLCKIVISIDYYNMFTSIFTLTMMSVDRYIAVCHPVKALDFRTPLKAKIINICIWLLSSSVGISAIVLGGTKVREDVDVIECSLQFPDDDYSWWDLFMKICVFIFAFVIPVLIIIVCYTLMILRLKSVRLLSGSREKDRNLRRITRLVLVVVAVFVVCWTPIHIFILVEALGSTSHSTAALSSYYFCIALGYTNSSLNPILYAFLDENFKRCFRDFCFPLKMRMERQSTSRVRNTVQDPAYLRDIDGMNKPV
Chain of Delta-type opioid receptor (Homo sapiens) (P41143 whole entry): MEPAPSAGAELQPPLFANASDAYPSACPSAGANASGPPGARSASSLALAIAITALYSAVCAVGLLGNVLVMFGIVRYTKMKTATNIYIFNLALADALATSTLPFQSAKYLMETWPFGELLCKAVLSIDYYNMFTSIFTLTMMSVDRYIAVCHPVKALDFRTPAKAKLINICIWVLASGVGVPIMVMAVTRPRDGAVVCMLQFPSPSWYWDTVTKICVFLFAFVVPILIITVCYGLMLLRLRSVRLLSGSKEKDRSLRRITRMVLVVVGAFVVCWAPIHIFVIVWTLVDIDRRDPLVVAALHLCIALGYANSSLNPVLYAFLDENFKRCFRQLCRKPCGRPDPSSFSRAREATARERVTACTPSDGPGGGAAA
Chain of Opioid receptors; mu & delta (Homo sapiens) (P35372 whole entry, looked up): as the sequence (P35372 whole entry, looked up) above
Chain of Opioid receptors; mu & delta (Homo sapiens) (P41143 whole entry, looked up): as the sequence (P41143 whole entry) above
Chain of Opioid receptors; delta & kappa (Homo sapiens) (P41143 whole entry, looked up): as the sequence (P41143 whole entry) above
Chain of Opioid receptors; delta & kappa (Homo sapiens) (P41145 whole entry, looked up): as the sequence (P41145 whole entry, looked up) above

SMILES	Activity [1]	Activity [2]	Activity [3]	Time (Mus musculus [4])	Time (Mus musculus [5])	Activity (Mus musculus [6])	ED50 (Mus musculus [7])	ED50 (Mus musculus [8])	Activity (Mus musculus [9])	MPE (Mus musculus [7])	MPE (Mus musculus [8])	Activity [10]	ED50 (Mus musculus [11])	ED50 (Mus musculus [12])	Activity (Mus musculus [13])
O=C(N[C@@H]1CC[C@@]2(O)[C@H]3Cc4ccc(O)c5c4[C@@]2(CCN3CC2CC2)[C@H]1O5)c1nccc2ccccc12	inactive	Active	Active	20 min	10 min	Non-toxic	1408 pmol	2070 pmol							
Cl.O=C(N[C@@H]1CC[C@@]2(O)[C@H]3Cc4ccc(O)c5c4[C@@]2(CCN3CC2CC2)[C@H]1O5)c1ccc2ccccc2c1		Active		5 min	20 min	Non-toxic	18.7 pmol	2060 pmol	Toxic						
O=C(N[C@H]1CC[C@@]2(O)[C@H]3Cc4ccc(O)c5c4[C@@]2(CCN3CC2CC2)[C@H]1O5)c1ccc2ccccc2c1		inactive								<=60%	<=60%				
COc1ccc2cc(C(=O)N[C@@H]3CC[C@@]4(O)[C@H]5Cc6ccc(O)c7c6[C@@]4(CCN5CC4CC4)[C@H]3O7)ccc2c1				5 min	10 min					<=60%	<=60%				
O=C(N[C@@H]1CC[C@@]2(O)[C@H]3Cc4ccc(O)c5c4[C@@]2(CCN3CC2CC2)[C@H]1O5)c1cccc2ccccc12		Active					20.9 pmol		Toxic		<=60%	Active			
COc1cc2ccccc2cc1C(=O)N[C@@H]1CC[C@@]2(O)[C@H]3Cc4ccc(O)c5c4[C@@]2(CCN3CC2CC2)[C@H]1O5	Active			5 min		Non-toxic	115.1 pmol	312.4 pmol	Toxic						
CN(C(=O)c1ccc2ccccc2c1)[C@@H]1CC[C@@]2(O)[C@H]3Cc4ccc(O)c5c4[C@@]2(CCN3CC2CC2)[C@H]1O5	Active	inactive								<=60%	<=60%				
O=C(N[C@@H]1CC[C@@]2(O)[C@H]3Cc4ccc(O)c5c4[C@@]2(CCN3CC2CC2)[C@H]1O5)c1cnc2ccccc2n1	inactive	Active	Active	5 min		Non-toxic	50.8 pmol	757.2 pmol							
O=C(N[C@@H]1CC[C@@]2(O)[C@H]3Cc4ccc(O)c5c4[C@@]2(CCN3CC2CC2)[C@H]1O5)c1cccc2ncccc12	inactive									<=60%	<=60%				
O=C(N[C@@H]1CC[C@@]2(O)[C@H]3Cc4ccc(O)c5c4[C@@]2(CCN3CC2CC2)[C@H]1O5)c1ccc2cc(F)ccc2c1	Active			20 min		Non-toxic	81.1 pmol				<=60%		5 nmol	2.5 nmol	inactive
